Screens deposited in PubChem by several laboratories.
697 NFkB inh: inhibitors of the PMA/ionomycin-induced NF-kB reporter in 697 B cells; 697 B-cell NF-kB luciferase reporter, 16 h; inhibition, % at 4 µM; 330,000 tested, 0.33% active; AID 435022; in the data active = inhibition above about 35%
GalR3 antagonist: human GalR3 antagonism; O60755; HEK293 GalR3-CNG cAMP membrane potential fluorescence; galR3 body fused to GalR1 C-terminus; inhibition, % at 3 µM; 360,000 tested, 0.44% active;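 active = inhibition above the screen-wide average plus 3 SD, cut at about 13% in these data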;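 note: forskolin and galanin both at EC90 stimulate the cells; cAMP rise reported by CNG channel membrane potential dye signal; 0% = forskolin plus galanin with DMSO and 100% = forskolin alone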
Target sequence (O60755 1-299 limits assumed): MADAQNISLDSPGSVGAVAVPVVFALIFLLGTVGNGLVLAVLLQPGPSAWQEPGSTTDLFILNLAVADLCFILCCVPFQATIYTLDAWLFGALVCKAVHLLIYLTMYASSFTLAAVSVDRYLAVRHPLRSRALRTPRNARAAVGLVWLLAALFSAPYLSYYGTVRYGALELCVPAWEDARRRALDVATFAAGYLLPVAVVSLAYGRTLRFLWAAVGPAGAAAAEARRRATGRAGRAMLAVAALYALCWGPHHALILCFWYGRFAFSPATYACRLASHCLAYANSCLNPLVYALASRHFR
NR2E3 ag-1: NR2E3 (human) agonism. Q9Y5X4. GST-NR2E3/biotin-RetCOR TR-FRET, 1536-well. inhibition of corepressor binding, % at 4.78 µM. 320,000 tested, 0.12% active. AID 2300;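 active = percent inhibition above the cutoff of mean plus 3 SD of all tested compounds, set per screening campaign, cut at about 20% in these data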;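 note: 0% = DMSO wells and 100% = biotin wells as full block of FRET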
Target sequence (Q9Y5X4 whole entry, looked up): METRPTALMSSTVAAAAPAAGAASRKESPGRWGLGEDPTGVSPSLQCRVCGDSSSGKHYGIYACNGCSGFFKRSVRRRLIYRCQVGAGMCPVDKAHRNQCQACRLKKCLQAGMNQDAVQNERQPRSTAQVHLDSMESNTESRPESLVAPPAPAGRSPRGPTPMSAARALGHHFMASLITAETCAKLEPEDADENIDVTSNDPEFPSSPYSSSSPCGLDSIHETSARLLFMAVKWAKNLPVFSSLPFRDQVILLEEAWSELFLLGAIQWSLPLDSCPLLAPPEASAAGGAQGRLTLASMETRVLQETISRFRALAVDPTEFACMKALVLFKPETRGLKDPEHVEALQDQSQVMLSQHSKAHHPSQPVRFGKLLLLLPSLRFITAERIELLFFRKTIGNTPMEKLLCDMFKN
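Material: NR2E3–RetCOR corepressor complex / Incubation: Compound–protein incubation for 5 h at 4 °C / Dosing: compound at 4.8 µM, single dose / Detection: time-resolved FRET / Benchmarks: high control biotin, low control 0.6% DMSO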
Gli-Sufu antag: Gli-Sufu pathway antagonism; Sufu-KO-LIGHT fibroblasts, Gli luciferase reporter luminescence; inhibition, % at 5 µM; 340,000 tested, 0.74% active; AID 588413;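 active = inhibition above about 55%, limit read from the data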;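 note: 0% = DMSO-treated cells and 100% = wells with medium but no cells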
NR2E3 ag-2: activates human NR2E3 receptor. CHO-S Gal4-NCOR/VP16-NR2E3 two-hybrid, luciferase. inhibition of corepressor binding, % at 3.98 µM. 360,000 tested, 0.35% active. AID 602229;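 active = inhibition above the mean of all tested compounds plus 3 SD, cut at about 70% in these data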;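 note: 0% = DMSO with NR2E3 transfected cells and 100% = cells lacking NR2E3 construct; higher means lower luciferase signal from less NR2E3 corepressor binding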
Jurkat NFkB inh: inhibitors of the PMA/ionomycin-induced NF-kB reporter in Jurkat cells | PMA/ionomycin-induced NF-kB luciferase reporter, luminescence | inhibition, % at 4 µM | 330,000 tested, 0.53% active | AID 435003; in the data active = inhibition above about 50%
697 NFkB conf: lowers PMA/ionomycin-induced NF-kB signal in 697 B cells | 2,000 tested, 35% active | inhibition, % at 4 µM | AID 449746 | 697 B-cell NF-kB luciferase, 16 h | shares compounds with 697 NFkB inh; in the data active = inhibition mostly above about 28%, no sharp cut-off; inactive = mostly below about 22%
* marks the source's active call; other numbers are inactive results; i = inactive; · = not tested or not shown. An excerpt weighted towards active compounds, which were near 1.8% of everything screened.

SMILES | 697 NFkB inh | GalR3 antagonist | NR2E3 ag-1 | Gli-Sufu antag | NR2E3 ag-2 | Jurkat NFkB inh | 697 NFkB conf
Cn1nc(-c2ccc(Cl)cc2)c2cc(C(=O)N3CCCC3)sc21 | 56.5* | 0.8 | 1.8 | -1.8 | -11.1 | 8.5 | 43.2*
CC(C)c1ccc(/C=N/Nc2cc(N3CCOCC3)nc(N3CCOCC3)n2)cc1 | -46.3 | -11.6 | -3.7 | 9.0 | 21.6 | -17.3 | ·
CCOc1ncccc1C(=O)Nc1nnc(C2CC2)s1 | 38.9* | -8.7 | 2.4 | -9.1 | -11.1 | 12.4 | -2.2
CCCNC(=O)c1ccc(N2CCC3(CC2)CC(c2cccc(Br)c2)=NO3)c(NC(=O)c2ccc(Cl)c([N+](=O)[O-])c2)c1 | 36.9* | -2.7 | 3.4 | 5.0 | -32.8 | 10.9 | 26.0*
COc1ccccc1CCn1cnc(-c2ccc(Cl)cc2)c1CC(C)C | · | -7.0 | · | · | · | · | ·
COC(=O)c1c(NC(=O)c2ccco2)sc2c1CCN(C(C)=O)C2 | 38.3* | -1.6 | -1.5 | -7.2 | -0.4 | -6.6 | 9.4
O=C(O)c1ccc(-c2noc(-c3cccc(Cl)c3)n2)cc1 | -117.3 | -3.9 | · | -19.2 | -30.8 | -23.2 | ·
O=C(Nc1cccc(F)c1)N1CCCCCC1 | 12.9 | -3.5 | -0.5 | -0.1 | -43.0 | -21.5 | ·
CCOc1ccc(S(=O)(=O)N2CCC(C(=O)NC3CCCCC3)CC2)cc1 | 20.6 | -0.3 | -2.1 | -2.4 | -12.2 | 20.4 | ·
COC(=O)c1cc(Br)c(=O)n(-c2ccccn2)c1 | 11.8 | 0.7 | 0.1 | -21.4 | 21.5 | 3.0 | ·
Cc1cccc2cc(CN(Cc3ccco3)C(=O)c3ccncc3)c(=O)[nH]c12 | 35.7* | -0.6 | -1.5 | -41.5 | -3.7 | -0.6 | -3.4
O=C(CN1C(=O)c2ccccc2S1(=O)=O)N1CCCCC1 | 0.8 | -7.4 | 1.8 | -10.7 | 3.3 | 8.2 | ·
COc1ccc(C)cc1NS(=O)(=O)c1ccc(NC(=O)CN(c2cc([N+](=O)[O-])ccc2C)S(C)(=O)=O)cc1 | 38.3* | -11.9 | -2.5 | 10.5 | 27.2 | -0.7 | -8.4
COc1cc(/C=N/NC(=O)c2cc(-c3cccc(OC(C)C)c3)nc3ccccc23)ccc1O | i | 0.9 | -0.9 | -21.9 | -58.4 | -11.7 | -383.6
N#Cc1ccccc1OCC(=O)Nc1ccc2c(c1)OCCO2 | -21.4 | -2.7 | -1.4 | -20.4 | -38.0 | -58.6 | ·
COc1ccc(-n2ncc3c(N4CCC(C(N)=O)CC4)ncnc32)cc1 | 59.8* | -3.6 | -3.7 | -86.9 | 2.9 | -70.1 | 45.0*
CCOC(=O)N(C)[C@H]1C[C@H]2c3[nH]c4ccccc4c3CCN2C(=O)[C@H]1[C@H](C)O | · | -5.6 | · | · | · | · | ·
COc1ccc(-c2cc(NC(=O)Cc3c(C)[nH]c4ccccc34)ccc2Nc2cccnc2)cc1OC | · | -0.7 | · | · | · | · | ·
Clc1ccc(Nc2ncnc3ccc(Br)cc23)cc1 | -42.1 | -4.2 | 12.7 | 5.7 | -17.0 | 16.2 | ·
O=C(CCNS(=O)(=O)c1ccc(OC(F)(F)F)cc1)NC1CC1 | -2.9 | -4.5 | · | -0.3 | -12.4 | -9.9 | ·
CCOC(=O)/C(C#N)=C/c1cc(C)n(-c2ccccc2)c1C | -289.4 | -1.5 | 2.6 | -21.2 | 6.6 | -81.0 | -114.7
CCOc1cc(/C=N\Nc2nc(Nc3ccccc3)nc(N3CCOCC3)n2)ccc1OC(=O)c1ccco1 | 59.0* | 1.0 | -2.9 | 35.6 | 38.3 | -62.1 | 46.1*
Cc1nnc(SCC(=O)Nc2ccc([N+](=O)[O-])cc2)n1C | -8.1 | 0.0 | 6.2 | -1.4 | 17.3 | -19.4 | ·
Nc1ccc2nc(-c3ccccc3)c(-c3ccccc3)nc2c1 | -18.9 | 3.0 | 4.0 | -12.6 | -16.9 | 14.4 | ·
COc1ccc(C(=O)N/N=C/c2sc(N3CCOCC3)nc2-c2ccccc2)cc1OC | 40.9* | -1.1 | -3.6 | -2.8 | -11.4 | 2.5 | 31.9*
SMILES | 697 NFkB inh | GalR3 antagonist | NR2E3 ag-1 | Gli-Sufu antag | NR2E3 ag-2 | Jurkat NFkB inh | 697 NFkB conf
O=C(NCCC1=CCCCC1)c1ccc2c(c1)N(Cc1ccccc1)C(=O)CS2 | -12.7 | -7.4 | 1.7 | 10.2 | -21.3 | -0.9 | ·
CCN(CC)C(=O)Oc1ccc2ccccc2c1Br | -301.8 | -4.9 | 2.4 | -28.8 | -47.4 | -57.9 | -253.2
Cc1ccc(/C=C2\SC(=S)N(CCCC(=O)Nc3cc(C)on3)C2=O)cc1 | 52.5* | -2.7 | -4.3 | 16.6 | 14.3 | -4.7 | 58.9*
CC[C@]12c3[nH]c4cc(CCC(=O)N(C)C)ccc4c3CCN1C(=O)[C@@H](CC(=O)NCCCn1ccnc1)C[C@@H]2C(=O)N1CCN(C(=O)c2ccco2)CC1 | 5.5 | -7.6 | · | -3.7 | -11.7 | · | ·
COc1ccccc1/C=C1\SC(=S)N(CCC(=O)Nc2ccc(C(=O)O)c(O)c2)C1=O | 16.8 | -11.1 | -2.8 | 7.5 | -35.2 | 2.0 | ·
CCn1c(=O)cc(SCC(=O)N2CCC(C)CC2)c2ccccc21 | 59.2* | -5.1 | -3.1 | 14.0 | 11.8 | 11.3 | 44.6*
Cn1c(C(=O)NCc2cccs2)cc2oc3ccccc3c21 | i | -8.4 | 0.6 | 3.2 | -11.8 | -60.3 | i
COc1ccccc1-c1nc(C#N)c(N2CCN(c3ccccc3)CC2)o1 | 36.6* | 6.0 | -1.3 | -0.9 | -12.0 | 10.8 | 18.8
O=C(C[n+]1cc(-c2ccc(Cl)cc2)n2c1CCCCC2)c1ccccc1 | -20.8 | -0.6 | 2.5 | 25.3 | -11.5 | -7.0 | ·
CC1(C)Cc2c(c(-c3ccccc3)nc3[nH][nH]c(=O)c23)CO1 | -19.0 | -7.0 | -0.9 | -0.8 | -2.8 | -10.5 | ·
COc1ccc(OC)c(NC(=O)Nc2ccc(Cl)cc2)c1 | -14.6 | · | 3.0 | -44.1 | 10.5 | -16.8 | ·
Cc1ccc(C(=O)N/N=C/c2nc3ccccc3n2C)cc1 | 38.7* | 2.7 | 0.5 | -14.5 | -20.4 | -15.3 | 19.9
CCCCCCC12Cc3cc(OC)c(OC)cc3C(O1)C1=C(O2)C(C)(C)CCC1=O (configuration not stated) | · | -4.5 | · | · | · | · | ·
CCOc1ccc(C(=O)OCC(=O)NCCCc2ccccc2)cc1 | -3.2 | -9.1 | 2.2 | 0.9 | -12.9 | -5.3 | ·
Cc1ccc(NC(=O)C2CCC(CNc3c(N4CCC(C)CC4)c(=O)c3=O)CC2)cc1F (configuration not stated) | 47.5* | 6.6 | -2.8 | 30.4 | 7.3 | 32.4 | 32.8*
CC(=O)NCCCc1nc2ccccc2n1Cc1c(F)cccc1Cl | 2.3 | -0.4 | 0.8 | 14.4 | -0.6 | -6.1 | ·
O=C1[C@@H]2CSCCS(=O)(=O)N2C(=O)N1C1CCCCC1 | · | -2.7 | · | · | · | · | ·
COc1cc(-c2nc3ccccn3c2NCC2CCCO2)ccc1O (configuration not stated) | 36.0* | -7.0 | -3.9 | 4.0 | -27.6 | -3.6 | 1.8
CCC(=O)N/C(N)=N/c1nc2ccccc2o1 | -96.4 | -4.4 | 0.5 | -63.4 | -124.8 | -90.5 | ·
Cc1onc(-c2ccccc2Cl)c1C(=O)N1CCCC1 | 5.8 | -3.4 | 0.9 | 45.9 | -3.2 | -0.4 | ·
Cc1nc(SCC(=O)c2cccs2)c2oc3ccccc3c2n1 | -40.0 | -1.7 | 2.6 | -46.5 | -101.2 | -55.9 | ·
